Published values from different studies.
Target: Mitogen-activated protein kinase kinase kinase 11 (MAP3K11, Homo sapiens, UniProt Q16584)
Observed: enzyme activity
Mode: inhibitor

| Compound | technique | concentration | remaining activity |
| --- | --- | --- | --- |
| O=C(Nc1cnn(-c2csc(C(=O)NC3COC3)c2)c1)Nc1ccccc1Cl | – | 5 µM | 93.5% |
| FC(F)c1nc2ccccc2n1-c1nc(N2CCOCC2)nc(N2CCOCC2)n1 | – | 10 µM | 97% |
| Brc1cnc(Nc2cccc(CN3CCOCC3)c2)nc1NCCc1c[nH]cn1 | radiometric | 1 µM | 2% |
| Oc1cccc(-c2nc(N3CCOCC3)c3oc4ncccc4c3n2)c1 | – | 10 µM | 57% |
| COc1cc(Nc2cnc(C#N)c(O[C@H](C)CN(C)C)n2)ncc1-c1cnn(C)c1 | radiometric | 10 µM | 69% |
| CC(C)(O)[C@H]1CC[C@H](Nc2ccc3ncc(-c4cccc(C(F)(F)F)c4)n3n2)CC1 | – | 1 µM | 68.9% |
| O=C(Nc1cccc(Nc2ncc(Br)c(NCCc3cnc[nH]3)n2)c1)N1CCCC1 | radiometric | 1 µM | 2% |
| Cc1ccc(C(=O)Nc2ccc(CN3CCN(C)CC3)c(C(F)(F)F)c2)cc1C#Cc1cnc2cccnn12 | – | 23.5 nM | 98% |
| Cc1sc(C(=O)NC2COC2)cc1-n1cc(NC(=O)Nc2c(F)cccc2Cl)cn1 | – | 10 µM | 90.7% |
| CC(C)(C)c1nc2c(s1)c1nc(N)ncc1c1ccc(NS(=O)(=O)c3c(F)cccc3F)c(F)c12 | radiometric | 1 µM | 22% |
| Cc1nn(CC(F)(F)F)cc1Nc1ncc(C2CC2)c(NCCc2c[nH]cn2)n1 | radiometric | 1 µM | 91% |
